The text below walks through data of ChEMBL document CHEMBL1152681, “Natural and synthetic 2'-hydroxy-chalcones and aurones: synthesis, characterization and evaluation of the antioxidant and soybean lipoxygenase inhibitory activity” (Bioorg Med Chem, 2009).

The IC50 is the midpoint of a concentration-inhibition curve. Usually inhibition stands for how much of the control response was suppressed.

Assay [1] in a line: Inhibition of soybean 5-lipoxygenase by UV-absorbance based enzyme assay. Details: species or system Glycine max. The method, boiled down:
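Soybean lipoxygenase (enzyme solution 1/9 × 10^-4 w/v in saline) incubated at room temperature with sodium linoleate and compound in DMSO, in Tris buffer pH 9. Conversion to 13-hydroperoxylinoleic acid recorded at 234 nm and compared with a standard inhibitor.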

Assay [2] is described as follows: Antioxidant activity assessed as superoxide anion radical scavenging activity at 10 uM. In kind it is functional. The essentials:
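Non-enzymatic superoxide generation from PMS/NADH/air-oxygen, measured by NBT reduction. Compounds preincubated 2 min before NADH was added. Mixture of 3 µM PMS, 78 µM NADH and 25 µM NBT in phosphate buffer pH 7.4, incubated 2 min at room temperature. Absorbance read at 560 nm against a PMS-containing blank. Caffeic acid was the standard.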

Assay [3] in a line: Antioxidant activity assessed as hydrogen peroxide scavenging activity by peroxyoxalate chemiluminescent method. It is filed as functional.
Assay [4] deals with Radical scavenging activity. Kind of assay: Antioxidant activity assessed as DPPH radical scavenging activity at 50 uM after 60 mins. It is filed as functional. (DPPH is a stable violet radical that fades when it is reduced.)
Assay [5] in a line: Antioxidant activity assessed as inhibition of AAPH-induced lipid peroxidation at 10 uM by uV spectrophotometry. In kind it is functional. The method, boiled down: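 Aqueous linoleic acid dispersion (16 mM, 10 µL) in 0.05 M phosphate buffer pH 7.4, prethermostated at 37 °C. Oxidation started under air with AAPH (40 mM solution, 50 µL) and run with 10 µL compound aliquots. The control contained the same DMSO level. The rate of conjugated diene hydroperoxide formation was followed by the rise in absorbance at 234 nm at 37 °C.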

In assay [6] the test system is Radical scavenging activity. Kind of assay: Antioxidant activity assessed as DPPH radical scavenging activity at 50 uM after 20 mins. It is filed as functional.
Assay [7] concerns Radical scavenging activity. Kind of assay: Antioxidant activity assessed as DPPH radical scavenging activity at 100 uM after 20 mins. In kind it is functional. The method, boiled down: (§1)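 DPPH (0.05 mM) in absolute ethanol; compounds in DMSO added to final 0.1 mM. Mixture shaken vigorously and left 20 min or 60 min. Absorbance read at 517 nm and percent activity calculated. Three replicates, averaged.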

For assay [8], the system named is Radical scavenging activity. The assay can be described thus: Antioxidant activity assessed as DPPH radical scavenging activity at 100 uM after 60 mins. It is filed as functional. The essentials:
as §1

Assay [9] in a line: Antioxidant activity assessed as hydroxyl radical scavenging activity at 100 uM. It is filed as functional. The essentials:
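Fe3+/ascorbic acid-generated hydroxyl radicals detected by the Nash method as formaldehyde formed from DMSO oxidation. The mixture held EDTA 0.1 mM, Fe3+ 167 µM, DMSO 33 mM, test compound 0.1 mM and ascorbic acid 10 mM in 50 mM phosphate buffer pH 7.4. Incubated 30 min at 37 °C, then stopped with CCl3COOH (17% w/v). Trolox was the standard.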

On to `COc1ccc(/C=C2\Oc3cc(OC)cc(OC)c3C2=O)cc1` [4,4',6-TRIMETHOXY-AURONE], for which the IC50 in assay [1] came to 50 µM; in [3] it was 1090 µM. Moreover, the Activity in [2] came to 63.2%; in assay [4] it was 0%; in [6], 2.8%; in assay [7], 0%; in assay [8], 11.5%; in assay [9], 100%. For the same compound, the inhibition in assay [5] was determined as 42.6%.
`COc1cc(O)c(C(=O)/C=C/c2ccc(C)cc2)c(OC)c1`: the IC50 in assay [1] is 53 µM; in [3] it was 665 µM. For the same compound, the Activity in assay [2] is 100%; in assay [4], 0%; in assay [6], 0%; in [7], 9.6%; in assay [8] it was 24.6%; in assay [9], 100%. In addition, in assay [5], the inhibition is 100%.
Turning to `COc1ccc(/C=C/C(=O)c2ccccc2O)cc1OC`, the IC50 came out at 67.5 µM in assay [1] and 228 µM in assay [3]. Also, the Activity in [2] amounted to 100%; in [4], 0%; in assay [6], 0%; in assay [7] it was 6.3%; in [8] it was 28.5%; in [9], 84.1%. Further, in assay [5], the inhibition was 64.6%.
Turning to `Cc1ccc(/C=C/C(=O)c2ccccc2O)cc1`, the IC50 in assay [1] came out at 52.5 µM; in assay [3], 1040 µM. Further, the Activity in assay [2] turned out to be 84.2%; in [4], 1.5%; in [6], 0%; in assay [7], 0%; in assay [8], 43.8%; in assay [9] it was 100%. Also, in [5], the inhibition amounted to 49.6%.
